# Results reported in ChEMBL document CHEMBL1165950, “Design and synthesis of new potent anticancer pyrazoles with high FLT3 kinase inhibitory selectivity” (Bioorg Med Chem, 2010).
# Experiments:
# Assay type in all cases: functional
# MCF7 = test: Cytotoxicity against human MCF7 cells assessed as cell growth at 10 uM; details: read-out: Activity
# Method in brief: (§1)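 NCI-60 screen: cells grown in RPMI 1640 with 5% FBS and 2 mM L-glutamine, plated at 5000–40,000 cells/well according to doubling time, and preincubated 24 h at 37 °C, 5% CO2. The single 10 µM dose (DMSO stock) was added, then incubated 48 h. Cells were TCA-fixed and stained with 0.4% SRB, read at 515 nm, and growth % calculated against time-zero and control plates.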
# MDA-MB-231 = test: Cytotoxicity against human MDA-MB-231 cells assessed as cell growth at 10 uM; details: read-out: Activity; method in brief: as §1
# [1] = Cytotoxicity against human Hs 578T cells assessed as cell growth at 10 uM; details: read-out: Activity
# Method in brief: (§2)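 Single-dose NCI-60 screen at 10 µM. Cells were grown in RPMI 1640 with 5% FBS and 2 mM L-glutamine, then treated for 48 h at 37 °C. Protein was measured by SRB staining with absorbance at 515 nm. Percentage growth was recorded, and inhibition percentage was calculated as 100 minus growth percentage.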
# BT-549 = test: Cytotoxicity against human BT549 cells assessed as cell growth at 10 uM; details: read-out: Activity; method in brief: as §2
# T47D = test: Cytotoxicity against human T47D cells assessed as cell growth at 10 uM; details: read-out: Activity; method in brief: as §1
# MDA-MB-468 = test: Cytotoxicity against human MDA-MB-468 cells assessed as cell growth at 10 uM; details: read-out: Activity; method in brief: as §1
# [2] = Growth inhibition of human NCI60 cells at 10 uM after 48 hrs by sulforhodamine B assay relative to control; details: NCI60, 48 h, read-out: GI
# Method in brief: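 Single-dose NCI screen at 10 µM across the 60-line panel, 48 h exposure at 37 °C after a 24 h preincubation. Adherent cells were fixed with cold TCA and stained with 0.4% SRB, and absorbance was read at 515 nm. Inhibition % was taken as 100 minus growth %, and the mean across all lines was reported.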
# CCRF-CEM = test: Cytotoxicity against human CCRF-CEM cells assessed as cell growth at 10 uM; details: read-out: Activity; method in brief: as §2
# HL-60(TB) = test: Cytotoxicity against human HL-60(TB) cells assessed as cell growth at 10 uM; details: read-out: Activity
# Method in brief: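 NCI 60-cell panel screen at a single concentration of 10 µM. Cells are grown in RPMI 1640 with 5% FBS and 2 mM L-glutamine and read by SRB protein staining at 515 nm. Percent growth is measured relative to time-zero and untreated controls; inhibition % is 100 minus growth %.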
# K562 = test: Cytotoxicity against human K562 cells assessed as cell growth at 10 uM; details: read-out: Activity; method in brief: as §2
# MOLT-4 = test: Cytotoxicity against human MOLT4 cells assessed as cell growth at 10 uM; details: read-out: Activity; method in brief: as §1
# [3] = Cytotoxicity against human […] cells assessed as cell growth at 10 uM; details: read-out: Activity; method in brief: as §1
# SR = test: Cytotoxicity against human SR cells assessed as cell growth at 10 uM; details: read-out: Activity; method in brief: as §1
# A549 = test: Cytotoxicity against human A549 cells assessed as cell growth at 10 uM; details: read-out: Activity; method in brief: as §2
# EKVX = test: Cytotoxicity against human EKVX cells assessed as cell growth at 10 uM; details: read-out: Activity; method in brief: as §2
# HOP-62 = test: Cytotoxicity against human HOP62 cells assessed as cell growth at 10 uM; details: read-out: Activity; method in brief: as §2
# HOP-92 = test: Cytotoxicity against human HOP92 cells assessed as cell growth at 10 uM; details: read-out: Activity; method in brief: as §2
# NCI-H226 = test: Cytotoxicity against human NCI-H226 cells assessed as cell growth at 10 uM; details: read-out: Activity; method in brief: as §1
# NCI-H23 = test: Cytotoxicity against human NCI-H23 cells assessed as cell growth at 10 uM; details: read-out: Activity; method in brief: as §1
# NCI-H322M = test: Cytotoxicity against human NCI-H322M cells assessed as cell growth at 10 uM; details: read-out: Activity; method in brief: as §1
# NCI-H460 = test: Cytotoxicity against human NCI-H460 cells assessed as cell growth at 10 uM; details: read-out: Activity; method in brief: as §1
# NCI-H522 = test: Cytotoxicity against human NCI-H522 cells assessed as cell growth at 10 uM; details: read-out: Activity; method in brief: as §1
# COLO 205 = test: Cytotoxicity against human COLO205 cells assessed as cell growth at 10 uM; details: read-out: Activity; method in brief: as §2
# HCC 2998 = test: Cytotoxicity against human HCC2998 cells assessed as cell growth at 10 uM; details: read-out: Activity; method in brief: as §2
# HCT-116 = test: Cytotoxicity against human HCT116 cells assessed as cell growth at 10 uM; details: read-out: Activity; method in brief: as §2
# HCT-15 = test: Cytotoxicity against human HCT15 cells assessed as cell growth at 10 uM; details: read-out: Activity; method in brief: as §2
# HT-29 = test: Cytotoxicity against human HT-29 cells assessed as cell growth at 10 uM; details: read-out: Activity; method in brief: as §2
# KM12 = test: Cytotoxicity against human KM12 cells assessed as cell growth at 10 uM; details: read-out: Activity; method in brief: as §1
# SW-620 = test: Cytotoxicity against human SW620 cells assessed as cell growth at 10 uM; details: read-out: Activity; method in brief: as §1
# SF-268 = test: Cytotoxicity against human SF268 cells assessed as cell growth at 10 uM; details: read-out: Activity; method in brief: as §1
# SF-295 = test: Cytotoxicity against human SF295 cells assessed as cell growth at 10 uM; details: read-out: Activity; method in brief: as §1
compound,measurement,setting,value
COc1cc(C)cc(-c2c(-c3ccnc(-c4cccc(NC(C)=O)c4)c3)cnn2CC#N)c1,growth at 10 µM,MCF7,85%
same,growth at 10 µM,MDA-MB-231,86.5%
same,growth at 10 µM,[1],99%
same,growth at 10 µM,BT-549,79.1%
same,growth at 10 µM,T47D,79.3%
same,growth at 10 µM,MDA-MB-468,82.8%
same,inhibition of growth at 10 µM,[2],9.4%
same,growth at 10 µM,CCRF-CEM,88.9%
same,growth at 10 µM,HL-60(TB),74.7%
same,growth at 10 µM,K562,86.4%
same,growth at 10 µM,MOLT-4,82.8%
same,growth at 10 µM,[3],79.9%
same,growth at 10 µM,SR,80.9%
same,growth at 10 µM,A549,86.7%
same,growth at 10 µM,EKVX,100%
same,growth at 10 µM,HOP-62,98.9%
same,growth at 10 µM,HOP-92,79.6%
same,growth at 10 µM,NCI-H226,93.1%
same,growth at 10 µM,NCI-H23,95.3%
same,growth at 10 µM,NCI-H322M,96.9%
same,growth at 10 µM,NCI-H460,107%
same,growth at 10 µM,NCI-H522,82.5%
same,growth at 10 µM,COLO 205,93.5%
same,growth at 10 µM,HCC 2998,101%
same,growth at 10 µM,HCT-116,96.4%
same,growth at 10 µM,HCT-15,94.5%
same,growth at 10 µM,HT-29,99.4%
same,growth at 10 µM,KM12,109%
same,growth at 10 µM,SW-620,104%
same,growth at 10 µM,SF-268,97.3%
same,growth at 10 µM,SF-295,102%
